Scp-1 inhibitor: inhibitors of human Scp-1 phosphatase; Q9GZU7; inhibition, % at 20 µM; 0.88% of 340,000 active; Recombinant Scp1, phosphopeptide, malachite green phosphate absorbance;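 active = inhibition above about 50% at 20 µM, limit read from the data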
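Assay system: SCP-1 catalytic fragment, aa 76-261 | Buffer or medium: Tris acetate buffer pH 5.5 with MgCl2 and Tween-20 | Compound: One concentration, 20 µM, with 1.0% DMSO | Also added: Phospho 17-mer peptide substrate | Signal: Absorbance at 630 nm | Incubation: 45 min enzyme reaction at room temperature | Measure: % inhibition of SCP-1 phosphate liberation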
STEP inh: blocks human striatal-enriched tyrosine phosphatase | 0.25% of 360,000 active | P54829 | inhibition, % at 20 µM | AID 588621 | recombinant STEP, OMFP fluorogenic substrate, fluorescence;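 active = inhibition at 20 µM, scaled per plate between control wells, above about 37%, limit read from the data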
Target sequence (P54829 whole entry, looked up): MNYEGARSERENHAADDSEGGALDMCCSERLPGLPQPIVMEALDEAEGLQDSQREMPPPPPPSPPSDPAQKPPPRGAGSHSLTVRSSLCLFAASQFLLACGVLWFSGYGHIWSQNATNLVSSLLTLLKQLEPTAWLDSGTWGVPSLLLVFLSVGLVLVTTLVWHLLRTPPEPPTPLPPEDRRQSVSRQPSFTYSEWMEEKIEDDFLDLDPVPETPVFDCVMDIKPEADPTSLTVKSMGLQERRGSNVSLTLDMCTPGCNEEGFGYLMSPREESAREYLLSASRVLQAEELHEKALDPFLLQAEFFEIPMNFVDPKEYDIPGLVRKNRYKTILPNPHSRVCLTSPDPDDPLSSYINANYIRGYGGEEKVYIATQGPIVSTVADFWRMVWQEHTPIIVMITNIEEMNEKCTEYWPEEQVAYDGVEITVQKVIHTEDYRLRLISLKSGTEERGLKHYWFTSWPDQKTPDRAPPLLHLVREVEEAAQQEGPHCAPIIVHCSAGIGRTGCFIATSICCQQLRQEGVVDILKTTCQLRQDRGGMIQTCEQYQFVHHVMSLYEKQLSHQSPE
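Material: STEP (striatal-enriched tyrosine phosphatase) enzyme, cell-free; Compound dosing: 20 µM single dose in 1% DMSO; Technique: fluorescence read at 480 nm ex / 540 nm em; Times: reaction 20 min, ambient temperature; Medium: 50 mM Bis-Tris pH 6.0 with 2.5 mM DTT and 0.005% Tween 20; Also added: OMFP at 25 µM.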
SUMO1-SIM PPI: alters human SUMO1 binding to SIM partners; P63165; SUMO1 binding to a labelled peptide, TR-FRET, 1 h; AID 602429; inhibition, % at 20 µM; 0.33% of 360,000 active; in the data active = inhibition above about 37%
Target sequence (P63165 whole entry, looked up): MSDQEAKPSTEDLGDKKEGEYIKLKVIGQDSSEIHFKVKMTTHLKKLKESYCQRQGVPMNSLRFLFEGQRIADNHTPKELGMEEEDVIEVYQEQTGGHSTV
DNMT1 block: blocks human DNA methyltransferase DNMT1; P26358; DNMT1 molecular beacon, Hinp1I cleavage, fluorescence; inhibition (reported as % activation of signal), % at 10 µM; 0.83% of 360,000 active; AID 588458; in the data active = inhibition above about 50%
LMPTP inh: blocks human LMPTP phosphatase; recombinant LMPTP-A, OMFP fluorogenic substrate, fluorescence intensity; inhibition, % at 20 µM; 0.22% of 360,000 active;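 active = compounds that cut the enzyme signal by at least half of the control window in the single-dose screen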
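Material: LMPTP-A; amount: 0.625 nM enzyme; doses: single 20 µM dose; times: reaction 50 min, room temperature, dark; technique: fluorescence intensity of OMFP turnover product; benchmarks: no-enzyme and uninhibited controls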
CASP6 VEID inh: inhibitors of human caspase-6; P55212; purified caspase-6, Z-VEID-R110 cleavage fluorescence; inhibition, % at 12.5 µM; 0.53% of 350,000 active;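 active = mean inhibition across replicates at least about 35%, with every replicate also reaching that limit, limit read from the data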
Scp-1 conf: confirmation of human Scp-1 phosphatase inhibitors | shares compounds with Scp-1 inhibitor | recombinant SCP-1 catalytic domain, phosphate release, malachite green absorbance | inhibition, % at 20 µM | 61% of 2,500 active | AID 540281
Scp-1 MG ctr: interferes with malachite green readout, flagging false Scp-1 hits | shares compounds with Scp-1 inhibitor | Colorimetric interference counterscreen, malachite green absorbance 630 nm | apparent inhibition (interference), % at 20 µM | 2,500 tested, under 10 active | AID 540313;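 also: compounds added after enzyme reaction finished so only phosphate colour detection is probed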
Scp-1 Tm shift: binds human Scp-1, shifting its melting temperature; 25% of 1,500 active; shares compounds with Scp-1 inhibitor; thermal shift relative to vanadate control, % at 40 µM; Recombinant SCP1, Sypro Orange thermal shift Tm;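 active = substances whose mean melting-temperature shift, as a percentage of the reference inhibitor's shift, reaches about 5.3%, limit read from the data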
DNMT1 inh conf: confirmation of human DNMT1 inhibitors. inhibition, % at 10 µM. DNMT1 molecular beacon HinP1I cleavage, fluorescence. shares compounds with DNMT1 block. 8% of 2,300 active;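 active = average inhibition of at least 30% in the single-concentration confirmation test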
DNMT1 interf: shows spectral interference in the DNMT1 beacon assay; shares compounds with DNMT1 block; DNMT1 molecular beacon spectral interference counterscreen, fluorescence 485/520; activation (fluorescence interference), % at 10 µM; 1% of 2,300 active;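 active = activation of at least 30% at 10 µM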;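 also: DNMT1 catalytic domain with a HinP1I cleavage step and a FAM/dabcyl DNA beacon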
STEP inh conf: STEP (human) phosphatase inhibition, single concentration confirmation | shares compounds with STEP inh | recombinant STEP, OMFP fluorogenic substrate, fluorescence | inhibition, % at 20 µM | 32% of 520 active; call rule not given here
CASP1 counter: selectivity counter-screen: inhibitors of human caspase-1; activity change, negative = inhibition, % at 35 µM; purified caspase-1, Z-YVAD-R110 cleavage fluorescence; AID 743289; 100 tested, under 10 active; shares compounds with CASP6 VEID inh;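 active = compounds lowering fluorescence whose fitted half-maximal concentration is no more than twice their top tested dose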
Of the large screens only hits and unclear results are named; the others gave an inactive call (follow-up assays come after a bar, where shown). Only some compounds are listed: those with a hit (about 1.7% of all), similar ones and a draw of the others.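 The calls were made as follows, unless noted: active = inhibition of at least 30% at 20 µM; inactive = the rest.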

CCCSC1=N/C(=C\c2ccc([N+](=O)[O-])o2)C(=O)S1	Scp-1 inhibitor 60, SUMO1-SIM PPI 62, DNMT1 block 93, CASP6 VEID inh 75 | Scp-1 conf 72 | Scp-1 MG ctr inactive | Scp-1 Tm shift 11 | CASP1 counter inactive
O=C(c1ccco1)N1CCN(C(=O)c2ccc(-c3ccc([N+](=O)[O-])cc3)o2)CC1	Scp-1 inhibitor 90, SUMO1-SIM PPI 74, DNMT1 block 63 | Scp-1 conf inactive | Scp-1 MG ctr inactive | DNMT1 inh conf inactive | DNMT1 interf inactive
COc1cc(-c2c(-c3ccsc3)sc3ccccc23)cc(OC)c1OC	none
CCOC(=O)CN1C(=O)S/C(=C/c2ccc(OCc3ccc(C(=O)O)cc3)cc2)C1=O	Scp-1 inhibitor 93, STEP inh 78 | Scp-1 conf 67 | Scp-1 MG ctr inactive | Scp-1 Tm shift inactive | STEP inh conf 50
Cc1ccc(C)c(NC(=O)CN(C)C(=O)c2cccc(-n3cccc3)c2)c1	Scp-1 inhibitor 79, DNMT1 block 94, CASP6 VEID inh 59 | Scp-1 conf 58 | Scp-1 MG ctr inactive | Scp-1 Tm shift inactive | DNMT1 inh conf inactive | DNMT1 interf inactive | CASP1 counter inactive
O=C(N/N=C/c1cc(Br)c(Br)o1)c1cc2ccccc2o1	Scp-1 inhibitor 111, STEP inh 56 | Scp-1 conf 61 | Scp-1 MG ctr inactive | Scp-1 Tm shift inactive | STEP inh conf inactive
Cc1ccc(/C=C/C(=O)OCC(=O)c2ccc3c(c2)NC(=O)CO3)o1	none
COc1ccc([N+](=O)[O-])cc1NC(=O)CCS(=O)(=O)c1ccc(Br)cc1	Scp-1 inhibitor 95, DNMT1 block 79 | Scp-1 conf 62 | Scp-1 MG ctr inactive | Scp-1 Tm shift inactive | DNMT1 inh conf inactive | DNMT1 interf inactive | CASP1 counter inactive
O=C(NNC(=O)c1cc2cc3ccccc3nc2s1)c1cccc(Cl)c1	Scp-1 inhibitor 98, STEP inh 97, DNMT1 block 78, LMPTP inh 63 (no result: CASP6 VEID inh) | Scp-1 conf 73 | Scp-1 MG ctr inactive | Scp-1 Tm shift inactive | DNMT1 inh conf inactive | DNMT1 interf inactive | STEP inh conf inactive
N#CC(c1ccccc1O)N1N=C(c2ccccc2)CC1c1ccccc1 (stereo not given)	none
O=c1oc(-c2ccccc2)nc2sc3c(c12)CCC3	Scp-1 inhibitor 59, DNMT1 block 96, CASP6 VEID inh 72 | Scp-1 conf 34 | Scp-1 MG ctr inactive | Scp-1 Tm shift inactive | DNMT1 inh conf inactive | DNMT1 interf inactive | CASP1 counter inactive
C[C@@H]1CN([C@H](C)CO)C(=O)Cc2cc(NC(=O)Cc3ccccc3)ccc2O[C@H]1CN(C)Cc1ccccc1	none (no result: Scp-1 inhibitor, STEP inh, SUMO1-SIM PPI, DNMT1 block, LMPTP inh)
Cc1ccc(NC(=O)CN2C(=O)S/C(=C\c3cccn3-c3cccc(C(=O)O)c3)C2=O)cc1C	Scp-1 inhibitor 79, STEP inh 42 | Scp-1 conf 80 | Scp-1 MG ctr inactive | Scp-1 Tm shift 11 | STEP inh conf inactive
CCOC(=O)CN1C(=O)S/C(=C\c2ccc(-c3ccc(C(=O)O)c(Cl)c3)o2)C1=O	Scp-1 inhibitor 90, STEP inh 90, DNMT1 block 65, CASP6 VEID inh 49 | Scp-1 conf 59 | Scp-1 MG ctr inactive | Scp-1 Tm shift 12 | DNMT1 inh conf inactive | DNMT1 interf inactive
COc1cc(C(C)=O)ccc1OC(=O)c1cc2cccc(OC)c2oc1=O	none
C[C@H](CO)N1C[C@H](C)[C@H](CN(C)C(=O)Nc2ccc(C(F)(F)F)cc2)Oc2ccc(NC(=O)c3ccncc3)cc2C1=O	none (no result: Scp-1 inhibitor, STEP inh, SUMO1-SIM PPI, DNMT1 block, LMPTP inh)
COc1ccccc1N1CCN(C(=O)c2ccc3[nH]c4c(c3c2)CCCC4)CC1	none (no result: CASP6 VEID inh)
Cc1ccc(C(=O)NNC(=O)CSc2nnc3c(n2)[nH]c2ccc(F)cc23)cc1	Scp-1 inhibitor 67, STEP inh 56, DNMT1 block 105, LMPTP inh 52 (no result: CASP6 VEID inh) | Scp-1 conf 76 | Scp-1 MG ctr inactive | Scp-1 Tm shift inactive | DNMT1 inh conf inactive | DNMT1 interf inactive | STEP inh conf inactive
O=C(O)c1ccccc1O	none (no result: CASP6 VEID inh)
O=C(O)Cc1ccc(-n2cccc2)cc1	Scp-1 inhibitor 80, DNMT1 block 96, CASP6 VEID inh 70 | Scp-1 conf 53 | Scp-1 MG ctr inactive | Scp-1 Tm shift inactive | CASP1 counter inactive
CN(CC(=O)Nc1c(Cl)cccc1Cl)C(=O)c1cccc(-n2cccc2)c1	Scp-1 inhibitor 84, DNMT1 block 69, CASP6 VEID inh 42 | Scp-1 conf 48 | Scp-1 MG ctr inactive | Scp-1 Tm shift inactive | DNMT1 inh conf inactive | DNMT1 interf inactive | CASP1 counter inactive
CC(C)CNC(=O)C1Nc2ccccc2C2C=CCC12 (stereo not given)	none
CCOC(=O)c1sc2nc3c(SCC(=O)O)cc(C(=O)c4cc(F)ccc4O)cn3c(=O)c2c1C	none
COc1ccc(Cl)cc1NC(=O)C/C(C)=N/NC(=O)c1ccccc1[N+](=O)[O-]	none
N#Cc1c(NC(=O)c2ccco2)sc2c1CCC2	Scp-1 inhibitor 63, DNMT1 block 54, CASP6 VEID inh 48 | Scp-1 conf 56 | Scp-1 MG ctr inactive | Scp-1 Tm shift inactive | DNMT1 inh conf inactive | DNMT1 interf inactive
COc1cccc(Nc2nn3c(=O)c4ccccc4nc3s2)c1	Scp-1 inhibitor 60, STEP inh 82 (no result: CASP6 VEID inh) | Scp-1 conf 58 | Scp-1 MG ctr inactive | Scp-1 Tm shift 6.1 | STEP inh conf 47
CCCCC(=O)c1ccc(O)cc1	none
COc1cc(/C=N/NC(=O)CC2C(=O)NN=C2C)ccc1O (stereo not given)	none | Scp-1 conf inactive | Scp-1 MG ctr inactive
Nc1nc(-c2ccccc2)c(-c2ccc([N+](=O)[O-])cc2)s1	none
CCc1ccc(OCC(=O)Nc2ccc(-c3nc4ccccc4o3)c(O)c2)cc1	Scp-1 inhibitor 100, STEP inh 66, DNMT1 block 77 (no result: CASP6 VEID inh) | Scp-1 conf 73 | Scp-1 MG ctr inactive | Scp-1 Tm shift inactive | DNMT1 inh conf inactive | DNMT1 interf inactive | STEP inh conf 19
Cc1cccc(OCC(=O)NCC(c2ccco2)N2CCCC2)c1 (stereo not given)	none
COc1ccc(NC(=O)/C(C#N)=C/c2ccc(Br)o2)cc1	Scp-1 inhibitor 77, DNMT1 block 99 (no result: CASP6 VEID inh) | Scp-1 conf 56 | Scp-1 MG ctr inactive | Scp-1 Tm shift 5.5 | DNMT1 inh conf inactive | DNMT1 interf inactive
C[C@H](CO)N1C[C@H](C)[C@H](CN(C)S(=O)(=O)c2cn(C)cn2)Oc2ncc(C#Cc3ccccc3)cc2C1=O	none (no result: Scp-1 inhibitor, STEP inh, SUMO1-SIM PPI, DNMT1 block, LMPTP inh)

Screening results: PubChem, several laboratories
